Screening data as filed in PubChem.
M4 ag = human M4 muscarinic receptor agonists, primary screen, CHO-K1 cells, Fluo-8 calcium fluorescence. 360,000 compounds, 0.14% hits. activation, % at 3 µM. AID 624127, 2012. CHO-K1 hM4/Gqi5; vehicle 0%, full acetylcholine response 100%;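 active = activation above the run mean over all test wells plus 3 SD, cut at about 32% in these data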;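 note: peak over basal fluorescence ratio per well then scaled between controls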
Target sequence (P08173 whole entry, looked up): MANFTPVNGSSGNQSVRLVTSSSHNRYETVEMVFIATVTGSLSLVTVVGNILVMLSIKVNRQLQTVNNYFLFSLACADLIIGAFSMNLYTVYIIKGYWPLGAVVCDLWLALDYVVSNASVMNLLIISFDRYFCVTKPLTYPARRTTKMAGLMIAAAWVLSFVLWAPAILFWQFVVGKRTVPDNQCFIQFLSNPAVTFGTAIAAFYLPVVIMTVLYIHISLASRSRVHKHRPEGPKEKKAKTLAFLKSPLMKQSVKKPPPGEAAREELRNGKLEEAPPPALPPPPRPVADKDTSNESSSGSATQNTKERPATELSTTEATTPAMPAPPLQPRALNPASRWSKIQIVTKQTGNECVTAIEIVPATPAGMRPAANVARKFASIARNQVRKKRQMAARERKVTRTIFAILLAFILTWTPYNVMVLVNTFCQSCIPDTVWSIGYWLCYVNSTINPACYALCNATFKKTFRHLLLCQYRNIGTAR
M4 PAM = human M4 muscarinic receptor positive allosteric modulators, primary screen, CHO-K1 cells, Fluo-8 calcium fluorescence | Muscarinic acetylcholine receptor M4 (Homo sapiens), P08173 | CHO-K1 hM4/Gqi5, ACh EC20; 0% = ACh EC20, 100% = maximal ACh | activation, % at 3 µM | 360,000 compounds, 0.4% hits;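 active = activation above its plate's cutoff, the mean activation of sample wells plus 3 SD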
CHRM5 agonist = human M5 muscarinic receptor agonists, primary screen, CHO-K1 cells, Fluo-8 calcium fluorescence; AID 624037, 2012; 360,000 compounds, 0.19% hits; activation, % at 3 µM; CHO-K1 hM5 cells; 0% DMSO wells, 100% maximal acetylcholine response;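 active = activation above the run's mean over test compounds plus 3 SD, cut at about 23% in these data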;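 note: signal is peak over basal fluorescence ratio across the kinetic read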
CHRM5 antagonist = human M5 muscarinic receptor antagonists, primary screen, CHO cells, Fluo-8 calcium fluorescence | Muscarinic acetylcholine receptor M5 (Homo sapiens), P08912 | CHO-hM5 cells, ACh EC80 | inhibition, % at 3 µM | 360,000 compounds, 0.59% hits | AID 624040, 2012;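 active = inhibition above a per-plate cutoff, the mean of that plate's test compounds plus 3 SD, cut at about 27% in these data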
M4 antag = human M4 muscarinic receptor antagonists, primary screen, CHO cells, Fluo-8 calcium fluorescence | Muscarinic acetylcholine receptor M4 (Homo sapiens), P08173 | CHO-hM4 cells, ACh EC80 | inhibition, % at 3 µM | 360,000 compounds, 0.73% hits | AID 624125, 2012;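 active = inhibition above its plate's cutoff, the mean inhibition of sample wells plus 3 SD, cut at about 27% in these data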
CHRM5 PAM = human M5 muscarinic receptor positive allosteric modulators, primary screen, CHO-K1 cells, Fluo-8 calcium fluorescence | AID 624038, 2012 | Muscarinic acetylcholine receptor M5 (Homo sapiens), P08912 | activation, % at 3 µM | 360,000 compounds, 0.3% hits | CHO-K1 hM5, ACh EC20 PAM; 0% = ACh EC20, 100% = ACh EC100;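 active = activation above the run cutoff, the mean activation of all test compounds plus 3 SD, cut at about 18% in these data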
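Measured by: Fluo-8 calcium fluorescence; material: human M5 receptor in CHO-K1 cells; schedule: Post-acetylcholine fluorescence recording 140 s; benchmarks: low control EC20 acetylcholine (0%), high control EC100 acetylcholine (100%); read-out: Max/basal fluorescence ratio as % of EC20–EC100 ACh window; compound: single dose, 3 µM nominal final test concentration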
Numbers stand for hits; - = inactive. The list is not random: actives were taken first. Their share in the collection is about 1.8%.

SMILES	M4 ag	M4 PAM	CHRM5 agonist	CHRM5 antagonist	M4 antag	CHRM5 PAM
Cc1cc(NS(=O)(=O)c2ccc(NC(=O)c3ccc([N+](=O)[O-])cc3)cc2)nc(C)n1	-	-	-	-	-	-
COC(=O)C1CCN(Cc2c(C(=O)N3C[C@@H](C)O[C@@H](C)C3)nc3ccc(Cl)cn23)CC1	-	-	-	-	-	19.2
Cc1ccc(-n2c(CSc3nc(C)cc(C)n3)nnc2SCC(=O)Nc2nccs2)cc1	-	-	-	-	38	-
COCCN1C(=O)COc2ccccc2C1C(=O)Nc1c(C)cccc1C (stereo unspecified)	-	-	-	-	-	-
CCN(CC)c1ccc2cc(-c3nc4ccccc4n3C)c(=O)oc2c1	-	-	-	-	-	-
COc1ccc(Cc2nnc(SC)n2-c2ccc(F)cc2)cc1OC	-	-	-	-	-	-
CCN(CC)c1ccc(C=C2SC(=S)NC2=O)cc1	-	-	72	35	-	-
CC(C)C(NC(=O)CCNC(=O)c1ccc([N+](=O)[O-])cc1)c1nc2ccccc2[nH]1 (stereo unspecified)	-	-	-	-	-	-
COCCN(C(=O)COC(=O)C12CC3CC(CC(Cl)(C3)C1)C2)c1c(N)n(Cc2ccccc2)c(=O)[nH]c1=O	-	27	-	-	-	-
COc1ncnc2c1ncn2CCCN1CCN(Cc2ccc(C)cc2)CC1	-	-	-	-	-	-
CN1CCS/C1=C/C=C1/SC(=S)N(Cc2ccccc2)C1=O	-	-	-	-	-	-
CCC(C(=O)OC(C)C)c1ccc2ccccc2c1 (stereo unspecified)	-	-	-	-	-	-
C/C(=N/NC(=O)C1CC1(c1ccccc1)c1ccccc1)c1ccco1 (stereo unspecified)	-	-	-	-	-	-
O=C(Nc1ccccc1-c1ccccc1)NC1CC2CCCC(C1)N2CCc1ccccc1 (stereo unspecified)	-	-	-	-	29	-
CC1=CC(C)C(C[N+]2(C)CCCCC2)C(C)C1 (stereo unspecified)	-	-	-	-	-	-
CSc1ccc(/C=c2\s/c(=C\C(=O)C(C)(C)C)n(CC(=O)NCCC3=CCCCC3)c2=O)cc1	-	-	-	-	-	-
CCOC(=O)c1ccc(NC(=S)N2CCSC2c2ccc(Cl)cc2)cc1 (stereo unspecified)	61	-	35	-	28	-
CN1CCN(NC(=O)C2CC2)CC1	-	-	-	-	33	-
COCCn1c(=N)c(S(=O)(=O)c2ccc(F)cc2)cc2c(=O)n3ccccc3nc21	-	-	-	-	-	-
C/C(N)=C(/C#N)C(=O)COC(=O)c1ccc(C)c(S(=O)(=O)N2CCCCC2)c1	-	-	-	-	-	33
CCN(Cc1cc2ccccc2[nH]c1=O)C(=O)C1CCCCC1	-	-	-	-	-	-
COc1cccc(N2CCN(c3ccc([N+](=O)[O-])cn3)CC2)c1	-	17	-	-	-	-
CC(=O)c1cc2c(cc1NC(=O)C1CCC1)OCO2	-	23.6	-	-	-	-
COc1ccccc1NC(=O)CN(c1ccccc1)S(=O)(=O)c1ccccc1	-	-	-	-	-	-
Cc1cccn2c(NC(=O)c3ccccc3F)c(-c3ccccc3)nc12	-	-	-	-	-	-
SMILES	M4 ag	M4 PAM	CHRM5 agonist	CHRM5 antagonist	M4 antag	CHRM5 PAM
COc1cccc(CNCc2ccc(OC)c3ccccc23)c1OC	37.1	-	-	30.6	-	-
CCOc1cccc(/C=C(/C#N)c2nc3ccccc3[nH]2)c1OCC(=O)O	-	-	-	-	-	-
CC(C)(C)C(=O)CC1(O)C(=O)N(Cc2ccc(Cl)cc2)c2ccccc21 (stereo unspecified)	-	38	-	-	-	-
CCOC(CNC(=O)c1ccc2c(c1)ncn2-c1cccc(F)c1)OCC	-	-	-	28	-	-
Cc1ccccc1OCC(=O)Nc1ccc(S(=O)(=O)Nc2onc(C)c2C)cc1	-	-	-	-	-	22
O=[N+]([O-])c1cccc(SSc2cccc([N+](=O)[O-])c2)c1	-	-	26	-	-	-
CN(C)/C=C1\C=C2C(=O)c3ccccc3N2C1=O	64.8	-	109.8	-	-	-
C/C(=N\Nc1ccc(C(F)(F)F)cn1)c1ccncc1	-	21	-	-	-	-
CC1CCN(CCCOc2ccc(OCc3ccccc3)cc2)CC1	-	-	-	-	-	-
COc1ccccc1-[n+]1c(C)cc(/C=C2\Sc3ccccc3N2C)cc1C	-	-	-	53.4	40.1	-
CC(C)(C)n1nnnc1C(c1cccs1)N1CCN(Cc2ccccc2)CC1 (stereo unspecified)	-	-	-	-	-	-
CC(C)NC(=O)C1(C)CCN1C(=O)C(c1ccccc1)c1ccccc1 (stereo unspecified)	-	-	-	-	-	-
Cc1csc2c(N3CCN(C(=S)Nc4ccc(C(F)(F)F)cc4)CC3)ncnc12	-	-	-	29.9	-	-
COc1cc(C=O)ccc1OCCCOc1ccccc1[N+](=O)[O-]	-	-	-	-	-	-
COc1ccccc1Cn1c(=O)[nH]c2cccnc21	-	-	-	-	-	41.1
COC(=O)c1sccc1NC(=O)Nc1ccc(Cl)c(Cl)c1	-	-	-	-	28	-
CCc1ccc2oc(C(=O)NCCc3ccc(S(N)(=O)=O)cc3)cc(=O)c2c1	-	-	-	-	-	-
CN1CCN(NC(=O)c2cc(Br)ccc2Cl)CC1	-	-	-	27	-	-
O=c1c(O)c(-c2cccs2)oc2ccc(Cl)cc12	344	-	66	31	32	-
N/C(Cc1ccccc1Sc1ccccc1)=N\O	-	-	-	-	-	-
COc1ccc(Oc2c(OC)cc([N+](=O)[O-])c3ncccc23)cc1	-	-	-	-	-	-
COC(=O)c1[nH]c2ccc(C)cc2c1NC(=O)CCN1CCN(Cc2ccc3c(c2)OCO3)CC1	-	-	-	33	-	-
O=C(COC(=O)CCS(=O)(=O)c1ccccc1)Nc1ccc(N2CCCCC2)cc1	-	23.1	-	-	-	-
O=C(CSc1nnc(Cn2nnc3ccccc32)o1)N(Cc1ccc(F)cc1)c1ccccc1	-	-	-	36.5	-	-
